The RNAGym collection of RNA variant scans (doi:10.1126/science.aae0568)
Fewer inactive variants are shown than the library holds.

B1: tRNA (parent)
chain: GUUCCGUUGGCGUAAUGGUAACGCGUCUCCCUCCUAAGGAGAAGACUGCGGGUUCGAGUCCCGUACGGAACG

Variants of: B1
Experiment: yeast fitness relative to wild type (ratio to wild type); higher = fitter; tRNA-Arg(CCU), competitive growth, 37 C, YPD
Method in brief: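 Variants of the tRNA-Arg(CCU) gene were chemically synthesised with a 3% per-site mutation rate across 69 sites and placed at the native genomic locus in Saccharomyces cerevisiae. Six parallel replicates of the pooled strains were competed in YPD at 37°C for 24 hours, and gene amplicons from the start and end populations were read by 100-nucleotide paired-end sequencing. Darwinian fitness relative to wild type was derived from changes in genotype frequencies. Genotypes required ≥ 100 starting reads, and estimates < 0.5 were set to 0.5.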

Compared with C24U C49G G52C, U13A C31U A40U is higher in yeast fitness: 0.503 for the first, 1.04 for the second.

Compared with C22G G41A G50U C62A G63C, G52A C60U is higher in yeast fitness: no more than 0.5 for the first, 0.579 for the second.

First: C4A G23C A40C C55A
Second: C34A A42U C61G A65U
The yeast fitness of the first is higher: 0.63 for the first, no more than 0.5 for the second.

Compared with C11U A21U G50C, U2C G23A G38A G56C C61U G67A is lower in yeast fitness: 0.788 for the first, no more than 0.5 for the second.

U28G C33G C49U and U47C G58U G63A A65U cannot be ordered by yeast fitness: no more than 0.5 for the first, no more than 0.5 for the second.

First: A21G C29U G41C
Second: A15U A21C
The yeast fitness of the first is lower: 0.562 for the first, 0.611 for the second.

C11G U28A G39A G48A G67A and G18A C34G C55G A65U cannot be ordered by yeast fitness: no more than 0.5 for the first, no more than 0.5 for the second.

First: U3C A15C A36U
Second: C31U A40G G48A A70U
The yeast fitness of the first is lower: no more than 0.5 for the first, 0.533 for the second.

First: U7C C30G G58C C66U
Second: G18A G44C
The yeast fitness of the first is lower: no more than 0.5 for the first, 0.767 for the second.

G6C A15G G51A C66U A69C and U8C G23A G44C A45U C49A cannot be ordered by yeast fitness: no more than 0.5 for the first, no more than 0.5 for the second.

Going from A37G G39A C62U G63A to C22G G25C C61G, the yeast fitness rises from no more than 0.5 to 0.659.

Going from A36C G68A to C30A U35C A37U, the yeast fitness falls from 0.56 to 0.547.

Compared with C30U C31G A65C, A15G C29A A69C is lower in yeast fitness: 0.821 for the first, 0.517 for the second.

First: C5G C55A C62U
Second: C29A C31G C49A C55G
The yeast fitness of the first is lower: 0.546 for the first, 0.549 for the second.

C4G A37U G58C C60A and C29A C33U U47A A57U cannot be ordered by yeast fitness: no more than 0.5 for the first, no more than 0.5 for the second.

Going from C24G A40G to C5U C11A A21C C27G, the yeast fitness falls from 0.647 to 0.564.

Going from C4G C29U to A20U C27G C46G C49U, the yeast fitness falls from 0.751 to no more than 0.5.

First: G12C C27U G50A
Second: G6C G39C
The yeast fitness of the first is lower: no more than 0.5 for the first, 0.7 for the second.

Compared with C5A C31G U54C, U3C C22G is higher in yeast fitness: 0.588 for the first, 0.859 for the second.

Going from U3G C30G C49U to U2C C27U A36G, the yeast fitness rises from no more than 0.5 to 0.575.

C31A C33U G41A C62A and C11A A20U C22U G67C cannot be ordered by yeast fitness: no more than 0.5 for the first, no more than 0.5 for the second.

Compared with G10C A36C C55G, U7G C30A A65C is higher in yeast fitness: no more than 0.5 for the first, 1.06 for the second.

Compared with G6C U7C C31G, G38A C55U is higher in yeast fitness: no more than 0.5 for the first, 0.849 for the second.

First: C4G C31A G58A
Second: U8A A14C C31A G41C C49A G56A A70C
The yeast fitness of the first is higher: 0.635 for the first, 0.533 for the second.

Going from C5G C33A C34G G50A to C22A C46A A65U, the yeast fitness rises from no more than 0.5 to 0.687.

A14G C24G C31U C55G G63C and C11G G12A C31G U59G A65G cannot be ordered by yeast fitness: no more than 0.5 for the first, no more than 0.5 for the second.

G9A U16C G41A G58A and C11G A14C A42U G51C C60U cannot be ordered by yeast fitness: no more than 0.5 for the first, no more than 0.5 for the second.

Going from A45C A57U A65C to G6A C24U U28A C60U, the yeast fitness falls from 0.617 to no more than 0.5.

Going from G6A C62G to G12C A40U G48C G63A, the yeast fitness falls from 0.827 to no more than 0.5.

Compared with U28G C29A G41C A43U C66G, C4U A21U U26G G58A is lower in yeast fitness: 0.595 for the first, 0.522 for the second.

C34G C49G U54A A57C G68A and C4G C5G G39A C49A cannot be ordered by yeast fitness: no more than 0.5 for the first, no more than 0.5 for the second.

Compared with G18C A43C, U8C C11U G17C C31A A65C is lower in yeast fitness: 0.719 for the first, no more than 0.5 for the second.

First: C27A C29A C49A
Second: C22A C31G
The yeast fitness of the first is lower: no more than 0.5 for the first, 0.749 for the second.

Going from C46A A65U to C29U A43C G63A, the yeast fitness falls from 0.843 to 0.699.

Compared with G17C G18C, U26G C31G A40C C49U C66A is higher in yeast fitness: 0.576 for the first, 0.587 for the second.

First: U3C A37G A70U
Second: U7A C11U C49A
The yeast fitness of the first is lower: 0.568 for the first, 0.614 for the second.

Going from C5G U13C A21C A70C to U2A C24U A70C, the yeast fitness rises from no more than 0.5 to 0.894.

Going from G17A C30A A57U G58A to A42U G58C, the yeast fitness rises from no more than 0.5 to 0.924.

A15G U19C A37U C49U G51A C60A and G6A C33A G58A G63C cannot be ordered by yeast fitness: no more than 0.5 for the first, no more than 0.5 for the second.

Compared with A57C G63C, C30U A42G A43U U54A is lower in yeast fitness: 0.601 for the first, no more than 0.5 for the second.

First: C4A U26G G44C G58A G68C
Second: G6C G51A
The yeast fitness of the first is lower: 0.558 for the first, 0.791 for the second.

C34A A57U U59A and A14U A21G G25A C34G A57U A69U cannot be ordered by yeast fitness: no more than 0.5 for the first, no more than 0.5 for the second.

Going from A21U U53C A57C to C5U C49G A69U, the yeast fitness rises from 0.619 to 0.629.

U8C C27G C29A A70G and U2A A20C A37G G52A U53A cannot be ordered by yeast fitness: no more than 0.5 for the first, no more than 0.5 for the second.

Compared with G23A A57C C62G, U26A C27U is higher in yeast fitness: 0.625 for the first, 0.919 for the second.

U2A A42U G67C and C4G G17A U28A C55U cannot be ordered by yeast fitness: no more than 0.5 for the first, no more than 0.5 for the second.

Going from C4G U7A C11A A21C C29U C49U to A21G A57U A70U, the yeast fitness rises from no more than 0.5 to 0.582.

Compared with U2G C4A U16C, C31A C34U C61G is higher in yeast fitness: no more than 0.5 for the first, 0.609 for the second.

Going from G12C C46A to C46G G48C U64G, the yeast fitness falls from 0.928 to no more than 0.5.

Going from U2C G12A C24A U28A A42C U47G C49G to G12C U54C, the yeast fitness rises from 0.582 to 0.702.

G10A C31U A42G and C5G A37C A43G A45U G51C C62G cannot be ordered by yeast fitness: no more than 0.5 for the first, no more than 0.5 for the second.

C4G C5G C29U G39C and C5U G17A C60G G67A cannot be ordered by yeast fitness: no more than 0.5 for the first, no more than 0.5 for the second.

Compared with C4G A65U, C11G U19C C27G U28G is lower in yeast fitness: 0.793 for the first, no more than 0.5 for the second.

C5A G12A A37G A43C C55G G68A and U32C A37U G52A C66A cannot be ordered by yeast fitness: no more than 0.5 for the first, no more than 0.5 for the second.

Going from C22U C31G G67C to C5G A21U, the yeast fitness rises from 0.653 to 0.731.

U19A A21C G25C C31G C33U G67A and A20C C62A G68C cannot be ordered by yeast fitness: no more than 0.5 for the first, no more than 0.5 for the second.

U3A C5G C29G A36C U53G and G6C C55G A70C cannot be ordered by yeast fitness: no more than 0.5 for the first, no more than 0.5 for the second.

Compared with G12A A20G, A14G U26A is higher in yeast fitness: 0.923 for the first, 0.989 for the second.

Compared with U32A G41C A65U, A15U C31U G67A is higher in yeast fitness: no more than 0.5 for the first, 0.565 for the second.

C5U C22U U26A C55G and A20U C31A C33G G56A cannot be ordered by yeast fitness: no more than 0.5 for the first, no more than 0.5 for the second.

Compared with C5U G9A C49A, C11G A14U A36U G38C is higher in yeast fitness: 0.513 for the first, 0.553 for the second.

Compared with G10C G25C G38C A40G A42G U64A G68A, C34G U59C is higher in yeast fitness: 0.515 for the first, 0.602 for the second.

First: C60A C62G A70C
Second: G12C C24G
The yeast fitness of the first is lower: no more than 0.5 for the first, 0.622 for the second.

First: A42C U53A U54A
Second: C46G A65U
The yeast fitness of the first is lower: no more than 0.5 for the first, 0.992 for the second.

G18A C34U A40G U47C and U7C A21U A36U A37C cannot be ordered by yeast fitness: no more than 0.5 for the first, no more than 0.5 for the second.

First: C11G C30U A37C C55G A65G
Second: U7A A70C
The yeast fitness of the first is lower: no more than 0.5 for the first, 0.817 for the second.

Going from C5G A21G U32C U47A G68A to G9A A15G, the yeast fitness rises from no more than 0.5 to 0.884.

Compared with G9A C30U, C33G C60A C66G is lower in yeast fitness: 0.888 for the first, no more than 0.5 for the second.

Going from U7A A15C C27A C61G to A20C C24G A42G, the yeast fitness rises from no more than 0.5 to 0.585.

U2A U28A A37C G58C A69G and A37C C49G A57C cannot be ordered by yeast fitness: no more than 0.5 for the first, no more than 0.5 for the second.

Compared with C11G C27U U47A G52C, C27U C29U C62U is higher in yeast fitness: no more than 0.5 for the first, 0.578 for the second.

Compared with C33U U54C G58A, C29G A37G A70G is lower in yeast fitness: 0.643 for the first, 0.562 for the second.

First: G9A C11G C24G A42U
Second: U2C C30U C33U
The yeast fitness of the first is lower: no more than 0.5 for the first, 0.512 for the second.

Going from C11U A21U to C5G U32A, the yeast fitness falls from 1.02 to 0.678.

C4U U8G G12A C55U and G6C U35A A40U G41C C49A cannot be ordered by yeast fitness: no more than 0.5 for the first, no more than 0.5 for the second.

Compared with C11A U59C A69U, G10A G12A U16A G18A A45U is lower in yeast fitness: 0.573 for the first, no more than 0.5 for the second.

Going from A20G U47A U53A to A20G C31G A70G, the yeast fitness rises from no more than 0.5 to 0.715.

Going from G6C A14C U54C to A14C C62G, the yeast fitness rises from no more than 0.5 to 0.599.

Going from G18C G51A A69G to C22U A65U A70U, the yeast fitness rises from no more than 0.5 to 0.628.

Compared with U28C C33U A45U, G52A G56A A65U A70G is lower in yeast fitness: 0.578 for the first, no more than 0.5 for the second.

Compared with U2G A20G C33U G39A A65G, G41C C62A is higher in yeast fitness: no more than 0.5 for the first, 0.713 for the second.

First: C11G U16G U35A G41C
Second: A20C G48A C49A
The yeast fitness of the first is lower: no more than 0.5 for the first, 0.557 for the second.

First: G23C A43U
Second: U26G C62G
The yeast fitness of the first is lower: 0.733 for the first, 0.755 for the second.

Variant C27A G38U A45G G48C has a yeast fitness of no more than 0.5.
